Our source for the IC50 values is BindingDB's records for doi:10.1021/acs.jmedchem.0c01897 (University of Michigan, 2021).

Broadly, the IC50 is the concentration needed to halve the response being measured. Higher therefore signals lower potency.

For this assay, the target named is Signal transducer and activator of transcription 3 (Homo sapiens, UniProt P40763). The experiment in a line: Inhibition of IL-6 induced STAT3 transcriptional activity in human HEK293 cells expressing SIE-luc2P preincubated for overnight followed by IL-6 stimulation and measured after 24 hr by Bio-Glo luciferase reagent based microplate reader assay. Summed up: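 GloResponse SIE-luc2P HEK-293 cells were seeded at 10,000/well and incubated overnight. STAT3 was activated with IL6 (100 ng/ml) for 24 h, then compound was added for 24 h. Bio-Glo luciferase reagent was added and luminescence read after 5 min. IC50 from three independent experiments, mean ± SD.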
Chain of Signal transducer and activator of transcription 3 (P40763 whole entry): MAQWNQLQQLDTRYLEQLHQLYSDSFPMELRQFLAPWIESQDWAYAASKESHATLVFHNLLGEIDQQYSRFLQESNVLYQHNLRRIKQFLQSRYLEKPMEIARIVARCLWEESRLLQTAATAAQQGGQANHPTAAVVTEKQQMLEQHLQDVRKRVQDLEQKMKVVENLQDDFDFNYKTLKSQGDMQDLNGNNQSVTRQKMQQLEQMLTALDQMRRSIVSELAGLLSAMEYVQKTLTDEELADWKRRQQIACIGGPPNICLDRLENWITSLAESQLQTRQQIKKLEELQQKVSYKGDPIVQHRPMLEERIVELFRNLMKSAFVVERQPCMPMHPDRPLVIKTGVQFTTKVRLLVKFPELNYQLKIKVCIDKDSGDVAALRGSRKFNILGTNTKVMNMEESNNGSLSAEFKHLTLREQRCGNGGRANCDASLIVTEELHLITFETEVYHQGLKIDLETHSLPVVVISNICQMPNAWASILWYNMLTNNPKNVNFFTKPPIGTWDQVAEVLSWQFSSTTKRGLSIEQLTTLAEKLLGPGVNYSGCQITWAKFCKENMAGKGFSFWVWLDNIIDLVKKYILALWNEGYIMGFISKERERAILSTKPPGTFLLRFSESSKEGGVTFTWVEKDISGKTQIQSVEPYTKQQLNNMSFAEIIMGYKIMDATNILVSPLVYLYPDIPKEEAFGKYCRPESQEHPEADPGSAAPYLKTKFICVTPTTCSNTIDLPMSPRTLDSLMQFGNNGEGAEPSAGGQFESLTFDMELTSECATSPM

On to `O=C1CCC(N2C(=O)c3cccc(NCCOCCOCCOCCOCCOCCOCCNC(=O)c4cc5c(o4)C(=O)c4ccccc4C5=O)c3C2=O)C(=O)N1` (stereo not drawn), for which the IC50 came out at 2.5 µM. This lies in the single-digit micromolar range.

Compound `Cc1ncsc1-c1ccc(CNC(=O)[C@@H]2C[C@@H](O)CN2C(=O)[C@@H](NC(=O)COCCOCCNC(=O)c2cc3c(o2)C(=O)c2ccccc2C3=O)C(C)(C)C)cc1` registered a half-maximal inhibitory concentration (IC50) of 11.4 µM. Against the preceding compound, the IC50 is about 4.6-fold higher.

Compound `O=C1CCC(N2C(=O)c3cccc(NCCOCCOCCOCCOCCNC(=O)c4cc5c(o4)C(=O)c4ccccc4C5=O)c3C2=O)C(=O)N1` (stereo not drawn) gave an IC50 of 2.7 µM.

`CN1C(=O)CCC(N2C(=O)c3cccc(NCCCCCC4CCN(CCNC(=O)c5cc6c(o5)C(=O)c5ccccc5C6=O)CC4)c3C2=O)C1=O` (stereo not drawn) had an IC50 of 1.7 µM.

Take `O=C1CCC(N2Cc3c(NCCOCCOCCNC(=O)c4cc5c(o4)C(=O)c4ccccc4C5=O)cccc3C2=O)C(=O)N1` (stereo not drawn): the IC50 came out at 10.9 µM. Compared with the last compound, the IC50 is about 6.4-fold higher.

`O=C1CCC(N2C(=O)c3cccc(NCCOCCOCCOCCNC(=O)c4cc5c(o4)C(=O)c4ccccc4C5=O)c3C2=O)C(=O)N1` (stereo not drawn) had an IC50 of 2.6 µM.

In the case of `O=C1CCC(N2C(=O)c3cccc(NCCNC(=O)c4cc5c(o4)C(=O)c4ccccc4C5=O)c3C2=O)C(=O)N1` (stereo not drawn), the IC50 is 15.3 µM.

For `O=C1CCC(N2C(=O)c3ccc(NCCOCCOCCNC(=O)c4cc5c(o4)C(=O)c4ccccc4C5=O)cc3C2=O)C(=O)N1` (stereo not drawn), it took 3.4 µM to reach half-maximal inhibition (IC50).

In turn, `O=C1CCC(N2C(=O)c3cccc(C#CCCCNC(=O)c4cc5c(o4)C(=O)c4ccccc4C5=O)c3C2=O)C(=O)N1` (stereo not drawn) had an IC50 of 4.2 µM.

Consider `O=C1CCC(N2C(=O)c3cccc(NCCCCCNC(=O)c4cc5c(o4)C(=O)c4ccccc4C5=O)c3C2=O)C(=O)N1` (stereo not drawn), for which half-maximal inhibition (IC50) was put at 4.6 µM.

As for `Cc1ncsc1-c1ccc(CNC(=O)[C@@H]2C[C@@H](O)CN2C(=O)[C@@H](NC(=O)COCCNC(=O)c2cc3c(o2)C(=O)c2ccccc2C3=O)C(C)(C)C)cc1`, the IC50 was greater than 30 µM.

Regarding `O=C1CCC(N2C(=O)c3cccc(OCCCCNC(=O)c4cc5c(o4)C(=O)c4ccccc4C5=O)c3C2=O)C(=O)N1` (stereo not drawn), the IC50 came to 5.7 µM.

`O=C1CCC(N2C(=O)c3cccc(NCCCCCC4CCN(CCNC(=O)c5cc6c(o5)C(=O)c5ccccc5C6=O)CC4)c3C2=O)C(=O)N1` (stereo not drawn) returned an IC50 of 0.9 µM.
